Here are results for five compounds from ChEMBL document CHEMBL2062504, “Diterpenoid alkaloids from the lateral root of Aconitum carmichaelii” (J Nat Prod, 2012).

Activity calls are given as the source filed them. The rule behind the calls is not given here.

For data set [1], the system named is Mus musculus. The data set is described as follows: Analgesic activity in mouse assessed as reduction in acetic acid-induced writhing at 5 mg/kg, ip relative to vehicle-treated control. The settings on record: route intraperitoneal. Also on record: scale not given: the % may be the effect or the level left. It is filed as functional. In outline:
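Mice dosed ip at 5 mg/kg, then given acetic acid to provoke writhing. Writhes were counted, and the value is the percent reduction in writhes compared with a blank control group, reported as mean ± deviation.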
For orientation: In writhing tests, fewer writhes than in controls are read as antinociception.

Data set [2] deals with Peritoneal macrophage cell. Put plainly: Antiinflammatory activity in mouse peritoneal macrophages assessed as inhibition of nitric oxide production at 10 uM. The data set is classed as functional, cell-based.
Another data set concerns Bel-7402. Put plainly: Cytotoxicity against human Bel7402 cells at 10 uM after 96 hrs by MTT assay. The data set is classed as functional, cell-based. On the technique in general: Formazan colour is commonly taken as a measure of viable cells.
For another data set, the system named is HCT-8. The data set is described as follows: Cytotoxicity against human HCT8 cells at 10 uM after 96 hrs by MTT assay. It is filed as functional, cell-based.
For a further data set, the system named is Liver microsomes. Put plainly: Antioxidant activity in rat liver microsome assessed as inhibition of FeSO4-induced lipid peroxidation at 10 uM incubated for 15 mins prior to FeSO4-challenge measured after 15 mins by modified thiobarbituric acid method. It is filed as functional.
Another data set has as its system A549. The data set is described as follows: Cytotoxicity against human A549 cells at 10 uM after 96 hrs by MTT assay. It is filed as functional, cell-based.
Data set [3] in a line: Toxicity in ip dosed mouse acetic acid wrtihe model. The data set is classed as organism-based. Conditions: in vivo. In outline:
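Acute toxicity in mice dosed intraperitoneally, reported as LD50 in mg/kg.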

The test system of another data set is KETR3. Put plainly: Cytotoxicity against human Ketr3 cells at 10 uM after 96 hrs by MTT assay. It is filed as functional, cell-based.
For data set [4], the system named is Mus musculus. The data set is described as follows: Toxicity in mouse acetic acid writhe model assessed as mortality at 5 mg/kg, ip. The data set is classed as organism-based. Further details: dose 5 mg/kg, route intraperitoneal. The settings on record: in vivo. In outline: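 Mice given 5 mg/kg ip in the acetic acid-induced writhing test; deaths recorded, alongside percent reduction of writhes versus blank control.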

For another data set, the system named is WB-F344. Put plainly: Hepatoprotective activity against DL-galactosamine-induced cell death in rat WB-F344 cells at 10 uM incubated for 1 hr prior to DL-galactosamine-challenge measured after 24 hrs by MTT assay. The data set is classed as functional, cell-based.
Another data set concerns BGC-823. The data set is described as follows: Cytotoxicity against human BGC823 cells at 10 uM after 96 hrs by MTT assay. The data set is classed as functional, cell-based.
Another data set concerns MCF7. Put plainly: Cytotoxicity against human MCF7 cells at 10 uM after 96 hrs by MTT assay. The data set is classed as functional, cell-based.
For data set [5], the system named is Mus musculus. Put plainly: Analgesic activity in mouse assessed as reduction in acetic acid-induced writhing at 0.5 mg/kg, ip relative to vehicle-treated control. The data set is classed as functional. Further details: scale not given: the % may be the effect or the level left. Conditions: route intraperitoneal. In outline: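 Acetic acid-induced writhing test in mice. Compound given intraperitoneally at 0.5 mg/kg. Analgesia expressed as percent reduction in number of writhes versus blank control.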

The subject of a further data set is PC-12. The data set is described as follows: Neuroprotective activity against serum starvation-induced cell death in rat PC12 cells assessed as cell viability at 10 uM incubated for 24 hrs prior to serum starvation measured after 24 hrs by MTT assay (reference value: 55.1+/-4.2%). It is filed as functional. Conditions: read-out: Activity.

In the case of `COC[C@]12CN(C)C3[C@@H]4[C@H](OC)[C@H]1[C@@]3([C@@H](OC)C[C@H]2O)[C@]1(O)C[C@@]2(O)[C@H](OC(=O)c3ccccc3)[C@@H]1[C@]4(OC)[C@@H](O)[C@@H]2OC` (stereo in doubt; 7), in the data set on Mus musculus [1], the Activity was 35%.

In general, LD50 refers to the dose at which mortality reaches 50%. Take `COC[C@@]12CC[C@H](OC)[C@]34C([C@H]([C@H](OC)[C@H]13)[C@]1(OC(C)=O)[C@H]3[C@@H](OC(=O)c5ccccc5)[C@](O)(C[C@H]34)[C@H](OC)[C@@H]1O)N(C)C2`: the inhibition result (in [2]; in the data set on Liver microsomes) was “inactive” in each case. In addition, the outcome with Bel-7402, in the data set on HCT-8, in the data set with A549, with KETR3, in the data set on WB-F344 and with BGC-823 was inactive. Also, the result in the data set on MCF7 was inactive. In [3], this compound returned an LD50 of 4.37 mg/kg. Besides, the Activity result in the data set on Mus musculus [4] is reported as “Toxic”; in the data set on Mus musculus [5], 30%.

Consider `COC[C@]12CN(C)C3[C@@H]4[C@H](OC)[C@H]1[C@@]3([C@@H](OC)C[C@H]2O)[C@]1(O)C[C@@]2(O)[C@H](OC(=O)c3ccccc3)[C@@H]1[C@]4(OC)[C@@H](O)[C@@H]2OC` (stereo in doubt; 8), for which the Activity with Mus musculus [1] is on record as 56%.

For the compound `CCN1C[C@]2(COC)CC[C@H](OC)[C@]34C1[C@H]([C@H](O)[C@H]23)[C@]1(OC)[C@H]2[C@@H](OC(=O)c3ccccc3)[C@H](C[C@H]24)[C@@H](OC)[C@@H]1O`, the inhibition result (in [2]; with Liver microsomes) was “inactive” each time. Also, the result in the data set with Bel-7402, in the data set on HCT-8, in the data set with A549, with KETR3, in the data set on WB-F344 and with BGC-823 was inactive. In the data set with MCF7, the outcome was inactive. Moreover, the viability at 10 µM in the data set with PC-12 came out at 75.8%.

In the case of `COC[C@@]12CC[C@H](OC)[C@]34C(C([C@H](OC)[C@H]13)[C@]1(OC(C)=O)[C@H]3[C@@H](OC(=O)c5ccccc5)[C@](O)(C[C@H]34)[C@@H](OC)[C@@H]1O)N(C)C2` [HYPACONITINE], the inhibition result (in [2]; in the data set with Liver microsomes) was “inactive” throughout. Also, the result in the data set on Bel-7402, in the data set with HCT-8, in the data set on A549, with KETR3, in the data set with WB-F344 and in the data set with BGC-823 was inactive. Also, in the data set on MCF7, the result was inactive. The compound also showed an LD50 in data set [3] of 2.65 mg/kg. Further, the Activity result in the data set on Mus musculus [4] is on record as “Toxic”; in the data set with Mus musculus [5], 36%.
